# Screening results: PubChem, several laboratories
# The list is not random: actives were taken first. Their share in the collection is about 4.5%.
# PfM18AAP inh: PfM18AAP enzyme inhibition | recombinant PfM18AAP, H-Glu-NHMec fluorogenic cleavage | inhibition, % at 7.35 µM | 290,000 tested, 1.2% active | AID 1822;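 active = inhibition above the campaign mean inhibition over all tested compounds plus 3 SD, cut at about 28% in these data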
# p97 ATPase inh: blocks human p97 ATPase activity; P55072; recombinant p97 ATPase, Kinase-Glo ATP luminescence, 3 h; inhibition, % at 8 µM; 220,000 tested, 0.42% active; AID 1481; in the data active = inhibition above about 15%
# Target sequence (P55072 whole entry, looked up): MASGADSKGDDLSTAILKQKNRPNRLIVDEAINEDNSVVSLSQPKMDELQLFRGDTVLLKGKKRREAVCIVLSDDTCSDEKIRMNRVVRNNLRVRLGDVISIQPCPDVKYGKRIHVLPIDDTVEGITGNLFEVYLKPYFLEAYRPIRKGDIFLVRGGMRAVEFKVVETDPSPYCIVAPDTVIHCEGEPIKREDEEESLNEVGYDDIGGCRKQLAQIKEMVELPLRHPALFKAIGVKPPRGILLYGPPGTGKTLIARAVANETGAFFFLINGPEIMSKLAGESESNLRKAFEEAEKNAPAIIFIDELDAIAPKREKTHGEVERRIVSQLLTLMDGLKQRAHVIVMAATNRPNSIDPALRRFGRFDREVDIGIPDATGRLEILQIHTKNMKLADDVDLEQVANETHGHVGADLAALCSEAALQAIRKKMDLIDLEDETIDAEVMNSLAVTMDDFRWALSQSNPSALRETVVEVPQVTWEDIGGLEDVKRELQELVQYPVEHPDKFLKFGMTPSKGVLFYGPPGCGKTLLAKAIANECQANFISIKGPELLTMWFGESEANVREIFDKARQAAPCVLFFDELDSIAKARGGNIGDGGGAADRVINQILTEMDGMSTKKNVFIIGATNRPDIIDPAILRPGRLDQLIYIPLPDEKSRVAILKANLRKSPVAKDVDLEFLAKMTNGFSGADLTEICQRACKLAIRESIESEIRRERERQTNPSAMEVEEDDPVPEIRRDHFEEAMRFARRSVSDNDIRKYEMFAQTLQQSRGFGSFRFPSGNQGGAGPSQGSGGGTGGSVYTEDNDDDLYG
# NS3 helicase inh: HCV NS3 helicase inhibition; 290,000 tested, 0.56% active; inhibition, % at 10.9 µM; NS3 helicase DNA unwinding, Cy5 molecular beacon fluorescence;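 active = inhibition above the mean of all tested compounds plus 3 SD, set per campaign, cut at about 35% in these data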
#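 test system = hepatitis C virus NS3 helicase domain fragment enzyme | reagent = annealed dual-labelled DNA beacon duplex, ATP-started | times = 1 h at 25 °C | detection = Cy5 fluorescence, 0 and 60 min reads | read-out basis = percent inhibition from t60/t0 fluorescence ratio | control set = DMSO and thioflavine S | replication = one well per compound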
# CHOP inhibitor: CHOP inhibition in unfolded protein response. AID 2732. 220,000 tested, 3.8% active. inhibition, % at 10 µM. CHO-K1 CHOP-promoter luciferase, tunicamycin-induced, 15-18 h;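 active = compounds that reduced the stress-induced luciferase reporter signal by more than about 70% of percent inhibition, limit read from the data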
# UPR CHOP act: activators of apoptotic arm of unfolded protein response (CHOP). activation, % at 10 µM. AID 449763. 330,000 tested, 0.34% active. CHO-CHOP luciferase reporter, UPR activation, luminescence; percent of tunicamycin response over DMSO baseline;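 active = at 10 µM dose, activation of 40% or more, normalized to positive control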
#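 measured by = luciferase luminescence | assay system = CHO-CHOP cells, stable luciferase reporter of PERK-eIF2a-CHOP signalling | amount = 500 reporter cells seeded per well | timing = 6 h compound exposure at 37 °C after overnight seeding | controls = positive tunicamycin 10 µg/mL, negative DMSO alone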
# UPR XBP1 act: activators of adaptive arm of unfolded protein response (XBP1); AID 463104; CHO-XBP1 luciferase reporter, IRE1-XBP1 UPR activation, luminescence; percent of tunicamycin response, DMSO as zero; activation, % at 20 µM; 330,000 tested, 0.33% active;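 active = versus positive control, 20 µM dose yields 30% or more activation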
#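 Material: IRE1-XBP1 luciferase reporter CHO line / Quantity: one thousand reporter cells per well / Buffer or medium: F12 with 10% serum / Compound: 20 µM single concentration, DMSO 1% / Times: 6 h treatment, 37 °C / Detection: Steady-Glo luciferase glow luminescence, 10 min after reagent addition / Benchmarks: tunicamycin high, DMSO low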
# Numbers stand for hits; - = inactive; . = no result given; ! = repeats disagree.
SMILES,PfM18AAP inh,p97 ATPase inh,NS3 helicase inh,CHOP inhibitor,UPR CHOP act,UPR XBP1 act
CCC(=O)OCc1c(C(F)(F)F)nn(C)c1Sc1ccc(Cl)cc1,-,-,-,79,-,-
CNc1nc(-c2c(C)n(C)c3ccc(OC)cc23)cs1,-,.,-,.,-,-
Cc1cc(Cl)ccc1OC(C)C(=O)Nc1ccc([N+](=O)[O-])cn1 (stereo unspecified),-,-,-,74.8,-,-
CCOc1ccc(S(=O)(=O)NCCCN2CCOCC2)c2ccccc12,-,-,-,-,-,-
COc1ccc(CCNc2ncnc3sccc23)cc1OC,-,-,-,70,-,-
Cc1cc(-c2nnnn2-c2cc(Cl)cc(Cl)c2)no1,-,-,-,-,-,-
CCN1C(=O)C(=O)c2cc(C)ccc21,.,.,.,.,-,-
Nc1cccc(C#Cc2ccc3c(c2)C(=O)/C(=C/c2ccsc2)O3)c1,.,.,.,.,-,-
COCc1nnc(NC(=O)C2CC(=O)N(CCc3ccc(F)cc3)C2)s1 (stereo unspecified),-,.,-,.,-,-
Cc1cccc2cc(CN(Cc3ccc(F)cc3)C(=O)N(C)C)c3nnnn3c12,-,-,-,90,-,-
Cc1ccc(-c2nc3ccccc3o2)cc1NC(=S)NC(=O)c1cccs1,-,-,-,82,-,-
Cc1ccc(C(C(=O)NC(C)(C)C)N(Cc2ccccc2)C(=O)c2snc(C(N)=O)c2N)o1 (stereo unspecified),-,-,-,-,-,-
Cc1ccc(C(=O)N/C(=C/c2ccco2)C(=O)Nc2cccc(C(=O)O)c2)cc1,30,.,-,.,-,-
Cc1ccc(/C=N/n2cc(-c3ccccc3)[nH]c2=S)s1,53,-,-,-,-,-
Cc1ccc2[nH]c(=O)c(-c3nc4cc(C)ccn4c3NCc3ccco3)cc2c1,-,-,-,93,-,-
C=CCN=C1NN=C(c2ccc3c(c2)OCCO3)CS1,-,-,-,70.6,-,-
O=C(/C=C/c1ccc(Cl)cc1Cl)N(Cc1ccc(Cl)cc1)C1CCS(=O)(=O)C1 (stereo unspecified),-,-,-,79,-,-
Cc1ccc(N2CCN(C(=S)Nc3ccccc3C)CC2)cc1,-,.,-,.,-,-
COc1cccc(/C=N/NC(=S)Nc2cccc(C(=O)O)c2)c1,28.9,-,-,-,-,-
C/C(C/C(C)=C1/SC(=S)NC1=O)=C1\SC(=S)NC1=O,29,-,-,-,.,.
CC(C)c1ccc(CNc2ccc([N+](=O)[O-])cn2)cc1,-,-,-,83,-,-
Cc1csc(SCC(=O)c2cc(C)n(Cc3cccs3)c2C)n1,-,-,-,76,-,-
Cc1ccc(NC(=O)c2cc(=O)[nH]c3ccccc23)cc1C,-,.,-,.,-,-
O=[N+]([O-])c1ccc(S(=O)(=O)Nc2ccc(-c3csc(-c4ccccc4)n3)cc2)cc1,-,-,-,-,-,-
COc1cccc(NC(=O)C(NC2CCCC2)c2ccccc2)c1 (stereo unspecified),-,-,-,81.7,-,-
SMILES,PfM18AAP inh,p97 ATPase inh,NS3 helicase inh,CHOP inhibitor,UPR CHOP act,UPR XBP1 act
O=C(COC(=O)Cc1ccc(Cl)cc1Cl)Nc1ccc(OC(F)F)cc1,-,-,-,-,-,-
Cc1noc(C)c1CSCC(=O)Nc1cccc(C(F)(F)F)c1,.,.,.,.,-,-
CC1(O)C(=O)C=C2C=C(c3ccc(C#N)cc3)OC=C2C1=O (stereo unspecified),.,.,.,.,-,-
CCOC(=O)C1=C(CSc2nc3ccccc3s2)NC(=O)NC1c1cc(C)ccc1C (stereo unspecified),-,-,-,75.1,-,-
Cn1c(SCC(=O)Nc2cccc(F)c2)nnc1-c1cc2ccccc2o1,-,-,-,74,-,-
COc1cscc1C(=O)O,-,-,-,-,-,-
O=S(=O)(c1ccccc1)N1CCC(n2nnc3cc(F)ccc32)CC1,-,-,-,-,-,-
C#CCOCCOCCOCCNc1nc(N2CCN(C(=O)[C@H]([C@@H](C)CC)n3cc([C@@H](N)Cc4ccc(O)cc4)nn3)CC2)nc(N2CCN(C(=O)[C@H](Cc3ccc(O)cc3)n3cc([C@@H](N)CC(C)C)nn3)CC2)n1,-,-,-,-,-,-
O=C(OCCCN1CCOCC1)c1ccc(O)c(O)c1,44,-,-,-,-,-
CCOc1ccc(-n2c(SCC(=O)O)nc3sc4c(c3c2=O)CCCC4)cc1,-,.,-,.,-,-
CCn1c(SCC(=O)Nc2ccc3c(c2)oc2ccccc23)nnc1-c1ccc(N)cc1,-,-,-,95,-,-
Cc1cc(Cn2nnc(-c3ccc(Br)cc3)n2)cc(C)c1O,.,.,.,.,-,-
Cc1ccc(N=Nc2c(N)nn3c(N)c(C#N)c(C)nc23)cc1,-,-,-,73.4,-,-
CC(=O)NC1C(=O)N(CCN2CCOCC2)c2ccc(Br)cc21 (stereo unspecified),30.2,.,-,.,-,-
Cc1cccc(C(=O)NCCNc2nc3cc(C)c(C)cc3cc2C)c1,-,-,-,76,-,-
CC(C)(C)c1ccc(C(=O)NC(=S)Nn2cnnc2)cc1,55,-,-,-,-,-
O=c1cc(O)c2c(=O)n(C3CCCCC3)c3ccccc3c2o1,-,-,-,72,-,-
O=C(CSc1ccccn1)c1ccc(F)cc1,-,-,-,-,-,-
Cn1c(C(C#N)C(=O)c2ccco2)nc2ccccc21 (stereo unspecified),-,-,-,-,-,-
O=C(/C=C/c1ccc(Cl)cc1Cl)N(Cc1ccccc1)C1CCS(=O)(=O)C1 (stereo unspecified),-,-,-,-,-,-
CC(C)C(=O)Nc1cccc(NC(=S)NC(=O)c2ccc([N+](=O)[O-])cc2)c1,-,-,-,-,-,-
COc1cccc(C2C=C(c3ccc(Br)s3)Nc3ncnn32)c1OC (stereo unspecified),32,-,-,-,-,-
C[C@H](CO)N1C[C@H](C)[C@H](CN(C)Cc2ccncc2)Oc2ccc(NC(=O)Nc3ccc(C(F)(F)F)cc3)cc2CC1=O,.,.,.,.,-,-
Cc1nn(-c2ccc(Cl)cc2)c(=O)c2ccccc12,-,-,-,-,-,-
CN(C)c1ccc(N/C(N)=N/c2nc(C(F)(F)F)cc(C(F)(F)F)n2)cc1,-,-,-,85,-,-
O=C(c1ccc(Cl)cc1Cl)N1CCN(c2ccc(N3CCOCC3)nn2)CC1,.,.,.,.,-,-
O=C(c1cccc(Cl)c1)N1CCN(CCCc2ccccc2)CC1,-,.,-,.,-,-
CCOC(=O)CSc1c(-c2ccc(Cl)cc2)[nH]c2ccccc12,-,-,-,88,-,-
O=C(N/C(=C\c1ccco1)C(=O)N1CCCC1)c1ccccc1,32,.,-,.,-,-
CCN(CC)C(=O)N1c2ccccc2Sc2ccccc21,-,.,-,.,-,-
